# In article PMC9827907 (Chemmedchem, 2022):
# Where two headings read alike, the source gives them in different places.
# Columns and labels:
# P. falciparum 3D7 = assay: In vitro P. falciparum viability assay, 3D7 strain, 72-hour SYBR green; format: cell-based, Plasmodium falciparum; conditions: for IC50: Plasmodium falciparum, 3D7, 72 h, read-out: 3D7 IC50
# How it was run: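 Asexual blood-stage growth inhibition was measured on the 3D7 strain with 72 h exposure to test compound. IC50 values are geometric mean ± SEM of at least two independent experiments.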
# [1] = Metabolic stability study using human liver microsomes; format: in vitro ADME; conditions: pooled human liver microsomes
# P. falciparum Dd2 (wt) = assay: In vitro intraerythrocytic antimalarial activity, Dd2; format: cell-based, Plasmodium falciparum
# [2] = test system: P. falciparum Dd2 (Pfdhodh); assay: In vitro intraerythrocytic antimalarial activity, lab adapted strain Dd2; format: cell-based, Plasmodium falciparum
# How it was run: (§1)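 Intraerythrocytic asexual-stage activity was measured against laboratory resistant lines, with resistance mutations introduced into a Dd2 wild-type background. Fold shift was taken relative to Dd2 wild type. Strain-matched reference inhibitors were tested on Dd2 wild type and on the mutant lines. Values are means of at least two independent experiments.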
# [3] = test system: P. falciparum clone D6 (PfeEF2 Y186N); assay: 72 hour concentration-response assay, M5717-selected clone D6; format: cell-based, Plasmodium falciparum
# How it was run: (§2)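 Drug-selected P. falciparum clones carry PfeEF2 point mutations in the chloroquine-resistant Dd2-B2 background and are compared with the parental Dd2-B2 clone. […] Each clone was tested against parent by unpaired t test with Welch's correction.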
# [4] = test system: P. falciparum clone G12 (PfeEF2 L507S); assay: 72 hour concentration-response assay, MMV692140-selected clone G12; format: cell-based, Plasmodium falciparum; conditions: vs parental Dd2-B2, Figure 3
# How it was run: as §2
# [5] = test system: P. falciparum clone D3 (PfeEF2 F770L); assay: 72 hour concentration-response assay, MMV692140-selected clone D3; format: cell-based, Plasmodium falciparum; conditions: IC50 vs Dd2-B2 parent
# How it was run: as §2
# [6] = test system: P. falciparum clone F8 (PfeEF2 L775F); assay: 72 hour concentration-response assay, M5717-selected clone F8; format: cell-based, Plasmodium falciparum
# How it was run: as §2
# [7] = test system: P. falciparum Dd2 (PfeEF2); assay: In vitro intraerythrocytic antimalarial activity, lab adapted strain Dd2; format: cell-based; conditions: Plasmodium falciparum, DD2, read-out: IC50, Dd2 (PfeEF2)
# How it was run: as §1
# [8] = test system: P. falciparum clone E5 (PfeEF2 E134D); assay: 72 hour concentration-response assay, M5717-selected clone E5; format: cell-based, Plasmodium falciparum
# How it was run: as §2
# [9] = test system: P. falciparum clone A3 (PfeEF2 Y719C); assay: 72 hour concentration-response assay, MMV692140-selected clone A3; format: cell-based, Plasmodium falciparum; conditions: vs parental Dd2-B2, Figure 3
# How it was run: as §2
# [10] = test system: P. falciparum Dd2 (Pfcytb); assay: In vitro intraerythrocytic antimalarial activity, lab adapted strain Dd2; format: cell-based, Plasmodium falciparum
# How it was run: as §1
# P. falciparum Cam3.I = assay: 72-hour [3H]hypoxanthine incorporation assay, field adapted strain Cam3.I; format: cell-based; conditions: Plasmodium falciparum, read-out: IC50, Cam3.I
# How it was run: (§3)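 Intraerythrocytic asexual-stage activity was measured against field-adapted drug-resistant P. falciparum strains. The drug-sensitive NF54 strain served as the wild-type reference, and fold shift was taken relative to NF54. Chloroquine and artesunate were run as control drugs.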
# P. falciparum 7G8 = assay: 72-hour [3H]hypoxanthine incorporation assay, field adapted strain 7G8; format: cell-based; conditions: Plasmodium falciparum, 7G8, read-out: IC50, 7G8
# How it was run: as §3
# P. falciparum TM90 C2b = assay: 72-hour [3H]hypoxanthine incorporation assay, field adapted strain TM90 C2b; format: cell-based; conditions: Plasmodium falciparum, TM90, read-out: IC50, TM90 C2b
# How it was run: as §3
# P. falciparum Dd2 = assay: 72-hour [3H]hypoxanthine incorporation assay, field adapted strain Dd2; format: cell-based; conditions: Plasmodium falciparum, DD2, read-out: IC50, Dd2
# How it was run: as §3
# P. falciparum K1 = assay: 72-hour [3H]hypoxanthine incorporation assay, field adapted strain K1; format: cell-based; conditions: Plasmodium falciparum, K1, read-out: IC50, K1
# How it was run: as §3
# [11] = test system: P. falciparum Dd2 (Pfpi4k); assay: In vitro intraerythrocytic antimalarial activity, lab adapted strain Dd2; format: cell-based, Plasmodium falciparum
# How it was run: as §1
# [12] = Plasmodium falciparum, DD2, read-out: IC50, Dd2 (wt)
smiles,measurement,setting,value
"O=C(C1CCN(c2nnnn2-c2ccccc2)CC1)N1CCCc2ccc(Cl)cc21 [Compound 23, (7-Chloro-3,4-dihydroquinolin-1(2H)-yl)(1-(1-phenyl-1H-tetrazol-5-yl)piperidin-4-yl)methanone]",IC50,P. falciparum 3D7,> 25 µM
"O=C(C1CCN(c2nnnn2-c2ccccc2)CC1)N1CCCc2cc(Cl)ccc21 [Compound 20, (6-Chloro-3,4-dihydroquinolin-1(2H)-yl)(1-(1-phenyl-1H-tetrazol-5-yl)piperidin-4-yl)methanone]",IC50,P. falciparum 3D7,> 25 µM
O=C(C1CCN(c2nnnn2-c2ccc(N3CCCC3)cc2)CC1)N1CCCc2c(Cl)cccc21 [Compound 33],microsomal CLint at 1 µM,[1],> 400 µL/min/mg
same,IC50,P. falciparum 3D7,0.11 ± 0.01 µM
COc1ccc(-n2nnnc2N2CCC(C(=O)N3CCCc4c(Cl)cccc43)CC2)cc1 [Compound 31],microsomal CLint at 1 µM,[1],> 400 µL/min/mg
same,IC50,P. falciparum 3D7,0.7 ± 0.1 µM
"O=C(C1CCN(c2nnnn2-c2ccccc2)CC1)N1CCCc2ncccc21 [Compound 24, (3,4-Dihydro-1,5-naphthyridin-1(2H)-yl)(1-(1-phenyl-1H-tetrazol-5-yl)piperidin-4-yl)methanone]",IC50,P. falciparum 3D7,10.2 ± 0.75 µM
"O=C(C1CCN(c2nnnn2-c2ccccc2)CC1)N1CCCc2c(Cl)cccc21 [Compound 17, (5-Chloro-3,4-dihydroquinolin-1(2H)-yl)(1-(1-phenyl-1H-tetrazol-5-yl)piperidin-4-yl)methanone]",IC50,P. falciparum 3D7,0.6 ± 0.09 µM
Cc1cc(Nc2ccc(S(F)(F)(F)(F)F)cc2)n2nc(C(C)(F)F)nc2n1 [DSM265],IC50,P. falciparum Dd2 (wt); [12],8 nM
same,IC50,"[2]; Plasmodium falciparum, DD2, read-out: IC50, Dd2 (Pfdhodh)",143 nM
same,"fold shift, Dd2 (Pfdhodh)",[2]; vs Dd2 (wt),18 fold
O=C(NCCN1CCCC1)c1cc(-c2ccc(CN3CCOCC3)cc2)nc2ccc(F)cc12 [Compound M5717],"Fold shift, clone D6",[3]; IC50 vs Dd2-B2 parent,14700x fold
same,IC50,"[3]; Plasmodium falciparum, D6, 72 h, read-out: IC50, clone D6",3.1 µM
same,Cross resistance of compound 2-selected clone G12,[4],not cross‐resistant
same,"Fold shift, clone D3",[5],1.6 fold
same,"Fold shift, clone F8",[6]; IC50 vs Dd2-B2 parent,3100x fold
same,IC50,"[6]; Plasmodium falciparum, 72 h, read-out: IC50, clone F8",660 nM
same,IC50,[7],3.1 µM
same,"Fold shift, clone E5",[8]; IC50 vs Dd2-B2 parent,27x fold
same,IC50,"[8]; Plasmodium falciparum, 72 h, read-out: IC50, clone E5",5.8 nM
same,Cross resistance of compound 2-selected clone A3,[9],not cross‐resistant
same,IC50,P. falciparum Dd2 (wt); [12],2 nM
O=C(C1CCN(c2nnnn2-c2ccc(F)cc2)CC1)N1CCOc2ccccc21 [Compound 30],microsomal CLint at 1 µM,[1],83 µL/min/mg
same,IC50,P. falciparum 3D7,8.9 ± 1.4 µM
O=C(C1CCN(c2nnnn2C2CCCCC2)CC1)N1CCCc2ccccc21 [Compound 29],microsomal CLint at 1 µM,[1],> 400 µL/min/mg
same,IC50,P. falciparum 3D7,3.5 ± 0.02 µM
O=C(C1CCN(c2nnnn2-c2ccc(OC(F)(F)F)cc2)CC1)N1CCCc2ccccc21 [Compound 9],IC50,P. falciparum 3D7,5.5 ± 0.86 µM
COc1cc2[nH]c(C)c(-c3ccc(Oc4ccc(OC(F)(F)F)cc4)cc3)c(=O)c2cc1Cl [ELQ300],IC50,"[10]; read-out: IC50, Dd2 (Pfcytb), reference compound",254 nM
same,"fold shift, Dd2 (Pfcytb)",[10]; vs Dd2 (wt),13 fold
same,IC50,"P. falciparum Dd2 (wt); read-out: IC50, Dd2 (wt), reference compounds",19 nM
"COc1ccc(-n2nnnc2N2CCC(C(=O)N3CCCc4ccccc43)CC2)cc1 [Compound 7, (3,4-Dihydroquinolin-1(2H)-yl)(1-(1-(4-methoxyphenyl)-1H-tetrazol-5-yl)piperidin-4-yl)methanone]",microsomal CLint at 1 µM,[1],521 µL/min/mg
same,IC50,P. falciparum 3D7,0.9 ± 0.14 µM
C[C@H]1[C@H](OC(=O)CCC(=O)O)O[C@@H]2O[C@@]3(C)CC[C@H]4[C@H](C)CC[C@@H]1[C@@]24OO3 [Artesunate],IC50,P. falciparum Cam3.I,11 nM
same,IC50,P. falciparum 7G8,2 nM
same,IC50,P. falciparum TM90 C2b,5 nM
same,IC50,P. falciparum Dd2,6 nM
same,IC50,P. falciparum K1,2 nM
"CC(C)n1nnnc1N1CCC(C(=O)N2CCCc3ccccc32)CC1 [Compound 27, (3,4-Dihydroquinolin-1(2H)-yl)(1-(1-isopropyl-1H-tetrazol-5-yl)piperidin-4-yl)methanone]",microsomal CLint at 1 µM,[1],135 µL/min/mg
same,IC50,P. falciparum 3D7,5.6 ± 0.92 µM
"O=C(C1CCN(c2nnnn2-c2ccccc2)CC1)N1CCCc2cnccc21 [Compound 25, (3,4-Dihydro-1,6-naphthyridin-1(2H)-yl)(1-(1-phenyl-1H-tetrazol-5-yl)piperidin-4-yl)methanone]",IC50,P. falciparum 3D7,10.8 ± 0.65 µM
CS(=O)(=O)c1ccc(-c2cnc(N)c(-c3ccc(C(F)(F)F)nc3)c2)cc1 [MMV390048],IC50,"[11]; Plasmodium falciparum, DD2, read-out: IC50, Dd2 (Pfpi4k)",102 nM
same,"fold shift, Dd2 (Pfpi4k)",[11]; vs Dd2 (wt),4.8 fold
same,IC50,P. falciparum Dd2 (wt); [12],21.2 nM
CCN(CC)CCCC(C)Nc1ccnc2cc(Cl)ccc12 (centres unmarked) [Chloroquine],IC50,P. falciparum Cam3.I,180 nM
same,IC50,P. falciparum 7G8,80 nM
same,IC50,P. falciparum TM90 C2b,140 nM
same,IC50,P. falciparum Dd2,160 nM
same,IC50,P. falciparum K1,200 nM
"O=C(C1CCN(c2nnnn2-c2ccc(N3CCCC3)cc2)CC1)N1CCCc2c(F)cccc21 [Compound 36, (5-fluoro-3,4-dihydroquinolin-1(2H)-yl)(1-(1-(4-(pyrrolidin-1-yl)phenyl)-1H-tetrazol-5-yl)piperidin-4-yl)methanone]",microsomal CLint at 1 µM,[1],> 400 µL/min/mg
same,IC50,P. falciparum 3D7,0.066 ± 0.008 µM
same,improvement of antimalarial asexual blood stage in vitro potency,"P. falciparum 3D7; relative to hit compound 2, 72-hour 3D7 assay",30 fold
O=C(C1CCN(c2nnnn2-c2ccc(N3CCCC3)cc2)CC1)N1CCOc2c(Cl)cccc21 [Compound 34],microsomal CLint at 1 µM,[1],296 µL/min/mg
same,IC50,P. falciparum 3D7,1.6 ± 0.081 µM
"Cc1ccccc1-n1nnnc1N1CCC(C(=O)N2CCCc3ccccc32)CC1 [Compound 8, (3,4-Dihydroquinolin-1(2H)-yl)(1-(1-(o-tolyl)-1H-tetrazol-5-yl)piperidin-4-yl)methanone]",IC50,P. falciparum 3D7,1.4 ± 0.02 µM
COc1ccc(-n2nnnc2N2CCC(C(=O)N3CCOc4c(Cl)cccc43)CC2)cc1 [Compound 32],microsomal CLint at 1 µM,[1],78 µL/min/mg
same,IC50,P. falciparum 3D7,3.6 ± 1.2 µM
N#Cc1ccc2c(c1)N(C(=O)C1CCN(c3nnnn3-c3ccccc3)CC1)CCC2 [Compound 22],IC50,P. falciparum 3D7,> 25 µM
"O=C(C1CCN(c2nnnn2C2CCCC2)CC1)N1CCCc2ccccc21 [Compound 28, (1-(1-cyclopentyl-1H-tetrazol-5-yl)piperidin-4-yl)(3,4-dihydroquinolin-1(2H)-yl)methanone]",microsomal CLint at 1 µM,[1],> 400 µL/min/mg
same,IC50,P. falciparum 3D7,3.3 ± 0.48 µM
